The values that follow come from ChEMBL document CHEMBL3526089, “Selective mechanism-based inactivation of CYP3A4 by CYP3cide (PF-04981517) and its utility as an in vitro tool for delineating the relative roles of CYP3A4 versus CYP3A5 in the metabolism of drugs” (Drug Metab Dispos, 2012).

Assay type in all cases: ADME
One series deals with CYP3A5 (Homo sapiens, UniProt P20815). Nature of the series: Time dependent inhibition of testosterone 6beta-hydroxylase activity of human recombinant CYP3A5 in presence of human P450 oxidoreductase and b5 assessed as decrease in enzyme activity at 2 uM preincubated for 30 mins by IC25-shift assay. Particulars: recombinant CYP3A5 with human P450 oxidoreductase and b5, probe testosterone (6beta-hydroxylation); call rule not given here. In outline: (§1)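 IC25-shift assay. Pooled HLMs or recombinant CYP3A4/3A5/3A7 were preincubated 30 min at 37°C with CYP3cide, with or without NADPH (1.3 mM) (N=2). Mixture diluted 10-fold into probe substrate (~KM) at 37°C. Metabolites analysed by LC/MS/MS. Readout: % decrease in activity vs control.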

The target of another series is CYP2C9 (Homo sapiens, UniProt P11712). Nature of the series: Time dependent inhibition of human CYP2C9 diclofenac 4'-hydroxylase activity assessed as decrease in enzyme activity at 100 uM preincubated for 30 mins by IC25-shift assay. Particulars: probe diclofenac (4'-hydroxylation). A digest of the protocol: as §1
Series [1] deals with T1, Cytochrome P450 3A4 (Homo sapiens, UniProt P08684). Nature of the series: Drug metabolism assessed as human recombinant CYP3A4 in presence of human P450 oxidoreductase and b5-mediated (4-(1-methyl-4-((S)-3-(piperidin-1-yl)pyrrolidin-1-yl)-1H-pyrazolo[3,4-d]pyrimidin-3-yl)-5-p-tolyl-1H-pyrazol-1-yl)methanol formation at 10 uM by HPLC-MS analysis in presence of NADPH. Particulars: recombinant enzyme. In outline:
(§2)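 Recombinant CYP3A4 or CYP3A5 (50 pmol/ml final) added, without preincubation, to 10 µM CYP3cide with NADPH (final 1 mM) in 100 mM phosphate pH 7.4. Trapping incubations also held 200 µM KCN or 5 mM GSH (final). Incubated 1 h at 37°C, quenched with acetonitrile, dried, reconstituted. Metabolites analysed by LC/Orbitrap ESI-MS.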

For series [2], the target named is T1, Cytochrome P450 3A4. As to the kind of experiment: Reversible inhibition of testosterone 6beta-hydroxylase activity of human recombinant CYP3A4 in presence of human P450 oxidoreductase and b5. A digest of the protocol: (§3)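 IC50 was measured with baculovirus-expressed CYP3A4 plus POR and cytochrome b5 (P450:reductase:b5 1:5:7), with substrate at its experimentally derived KM, in duplicate. Enzyme was 0.010 mg/ml for midazolam 1'-hydroxylation and 0.020 mg/ml for testosterone 6β-hydroxylation.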

Series [3] concerns the target T2, Cytochrome P450 3A5 (Homo sapiens, UniProt P20815). As to the kind of experiment: Inhibition of midazolam 1'-hydroxylase activity of human recombinant CYP3A5 harboring human P450 oxidoreductase and b5 assessed as decrease in enzyme activity preincubated for 30 mins by LC-MS/MS analysis. A digest of the protocol: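 rCYP3A5 with POR and b5 (0.010 mg/ml for midazolam, 0.020 mg/ml for testosterone) preincubated 30 min at 37°C with 2 µM inhibitor, ±NADPH (1.3 mM), N=2. Mixture then diluted 10-fold into probe substrate at ~KM at 37°C. Activity expressed as percent of control remaining, reported as decrease in activity.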

Series [4] in a line: Inhibition of CYP3A5*3/*3 in 5 mg/ml of human liver microsomes assessed as midazolam 1'-hydroxylase activity at <2.5 uM after 10 mins. For orientation: Microsomes from liver hold many membrane-bound enzymes, among them those of drug oxidation.
The nature of series [5]: Inhibition of CYP3A5*3/*3 in 5 mg/ml of human liver microsomes assessed as midazolam 1'-hydroxylase activity at 13 uM after 10 mins.
Series [6] concerns the target T2, Cytochrome P450 3A5. Nature of the series: Drug metabolism assessed as human recombinant CYP3A5 in presence of human P450 oxidoreductase and b5-mediated 1-((3S)-1-(1-methyl-3-(1-methyl-5-p-tolyl-1H-pyrazol-4-yl)-1H-pyrazolo[3,4-d]pyrimidin-4-yl)pyrrolidin-3-yl)-2,3,4,5-tetrahydropyridinium formation at 10 uM by HPLC-MS analysis in presence of NADPH. As to conditions: recombinant enzyme. In outline: as §2

For series [7], the target named is T3, CYP3A (Homo sapiens, UniProt P08684+P20815+P24462+Q9HB55). As to the kind of experiment: Reversible inhibition of human CYP3A felodipine oxidase activity. As to conditions: probe felodipine (oxidation). In outline: (§4)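 Reversible IC50 with pooled HLM or recombinant CYP3A7 (with POR and b5), protein 0.010–0.10 mg/ml depending on isoform. Probe substrate at its experimentally derived KM. Metabolite formation measured by LC/MS/MS. IC50 determinations run in duplicate.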

The target of the next series is CYP2C8 (Homo sapiens, UniProt P10632). Nature of the series: Time dependent inhibition of human CYP2C8 paclitaxel 6alpha-hydroxylase activity assessed as decrease in enzyme activity at 100 uM preincubated for 30 mins by IC25-shift assay. As to conditions: probe paclitaxel (6alpha-hydroxylation). In outline: as §1
The next series addresses Cytochrome P450 1A2 (Homo sapiens, UniProt P05177). As to the kind of experiment: Reversible inhibition of human CYP1A2 phenacetin O-deethylase activity. A digest of the protocol:
as §4

Series [8] addresses T3, CYP3A. As to the kind of experiment: Reversible inhibition of human CYP3A testosterone 6beta-hydroxylase activity. As to conditions: probe testosterone (6beta-hydroxylation). In outline:
as §4

The target in series [9] is T1, Cytochrome P450 3A4. As to the kind of experiment: Inhibition of testosterone 6beta-hydroxylase activity of human recombinant CYP3A4 in presence of human P450 oxidoreductase and b5 assessed as decrease in enzyme activity preincubated for 30 mins by LC-MS/MS analysis.
In series [10] the target is T3, CYP3A. Nature of the series: Reversible inhibition of human CYP3A midazolam 1'-hydroxylase activity. Particulars: probe midazolam (1'-hydroxylation). A digest of the protocol:
as §4

The target in series [11] is T2, Cytochrome P450 3A5. As to the kind of experiment: Reversible inhibition of testosterone 6beta-hydroxylase activity of human recombinant CYP3A5 in presence of human P450 oxidoreductase and b5. In outline:
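Recombinant CYP3A5 expressed in baculovirus, with P450 oxidoreductase and cytochrome b5 (P450:POR:b5 1:13:7). Enzyme at 0.010 mg/ml for midazolam 1'-hydroxylase and 0.020 mg/ml for testosterone 6β-hydroxylase. Each substrate at its experimentally derived KM. IC50 determined in duplicate.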

For series [12], the target named is T3, CYP3A. Nature of the series: Time dependent inhibition of human CYP3A midazolam 1'-hydroxylase activity assessed as decrease in enzyme activity at 1 uM preincubated for 30 mins by IC25-shift assay. Particulars: probe midazolam (1'-hydroxylation). A digest of the protocol: as §1
Series [13] has as its target T3, CYP3A. As to the kind of experiment: Time dependent inhibition of human CYP3A testosterone 6beta-hydroxylase activity assessed as decrease in enzyme activity at 5 uM preincubated for 30 mins by IC25-shift assay. Particulars: probe testosterone (6beta-hydroxylation). In outline: as §1
Series [14] is described as follows: Fraction unbound in human liver microsomes at 0.8 mg/ml.
For a further series, the system named is CYP3A5*1/*1. Nature of the series: Time dependent inhibition of CYP3A5*1/*1 in human liver microsomes assessed as midazolam 1'-hydroxylase activity at 0.56 uM after 10 mins by dilution method. As to conditions: liver microsomes (CYP3A5*1/*1 genotype), probe midazolam (1'-hydroxylation). A digest of the protocol:
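Genotyped individual HLMs (0.1 mg/ml) preincubated at 37°C with CYP3cide (0–1.3 μM; 10 min in the two-donor study, 5 min in the 30-donor study), with or without 1.3 mM NADPH (N=3). Mixture diluted 20-fold into 23 μM midazolam for 6 min. 1'-OH-midazolam measured. Readout: % of vehicle/no-NADPH control activity.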

Another series addresses CYP3A4 (Homo sapiens, UniProt P08684). As to the kind of experiment: Time dependent inhibition of testosterone 6beta-hydroxylase activity of human recombinant CYP3A4 in presence of human P450 oxidoreductase and b5 assessed as decrease in enzyme activity at 0.050 uM preincubated for 30 mins by IC25-shift assay. As to conditions: recombinant CYP3A4 with human P450 oxidoreductase and b5, probe testosterone (6beta-hydroxylation). A digest of the protocol:
as §1

Series [15] concerns the target T1, Cytochrome P450 3A4. As to the kind of experiment: Reversible inhibition of midazolam 1'-hydroxylase activity of human recombinant CYP3A4 harboring human P450 oxidoreductase and b5. A digest of the protocol:
as §3

T2 sequence (P20815 whole entry): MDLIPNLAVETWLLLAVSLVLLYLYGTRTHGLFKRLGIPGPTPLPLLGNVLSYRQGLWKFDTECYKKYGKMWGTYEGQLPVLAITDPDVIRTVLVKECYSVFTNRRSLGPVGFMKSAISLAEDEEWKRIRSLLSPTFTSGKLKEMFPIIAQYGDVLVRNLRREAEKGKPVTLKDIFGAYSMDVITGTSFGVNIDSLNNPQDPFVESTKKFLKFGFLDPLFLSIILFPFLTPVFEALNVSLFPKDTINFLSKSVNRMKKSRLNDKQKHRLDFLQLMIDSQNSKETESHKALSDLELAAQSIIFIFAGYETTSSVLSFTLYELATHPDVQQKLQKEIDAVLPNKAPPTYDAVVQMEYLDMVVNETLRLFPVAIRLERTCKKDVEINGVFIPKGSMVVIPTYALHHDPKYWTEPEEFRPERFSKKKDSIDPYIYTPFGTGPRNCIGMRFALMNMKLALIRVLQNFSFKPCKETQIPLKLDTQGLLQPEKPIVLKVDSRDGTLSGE
T1 sequence (P08684 whole entry): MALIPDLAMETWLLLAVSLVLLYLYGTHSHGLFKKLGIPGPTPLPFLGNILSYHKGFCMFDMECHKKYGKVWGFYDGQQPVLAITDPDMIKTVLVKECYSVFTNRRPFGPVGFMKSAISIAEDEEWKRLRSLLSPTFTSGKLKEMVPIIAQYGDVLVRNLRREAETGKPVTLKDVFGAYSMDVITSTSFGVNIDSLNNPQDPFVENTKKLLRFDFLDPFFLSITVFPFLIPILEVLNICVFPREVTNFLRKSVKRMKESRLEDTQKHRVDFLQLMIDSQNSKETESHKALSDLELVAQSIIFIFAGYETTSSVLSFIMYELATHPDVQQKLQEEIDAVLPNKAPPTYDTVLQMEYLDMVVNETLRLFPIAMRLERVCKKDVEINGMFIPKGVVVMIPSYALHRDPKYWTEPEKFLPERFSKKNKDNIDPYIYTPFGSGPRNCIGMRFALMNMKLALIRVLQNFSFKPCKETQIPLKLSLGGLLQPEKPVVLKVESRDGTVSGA
Chain of CYP2C8 (P10632 whole entry): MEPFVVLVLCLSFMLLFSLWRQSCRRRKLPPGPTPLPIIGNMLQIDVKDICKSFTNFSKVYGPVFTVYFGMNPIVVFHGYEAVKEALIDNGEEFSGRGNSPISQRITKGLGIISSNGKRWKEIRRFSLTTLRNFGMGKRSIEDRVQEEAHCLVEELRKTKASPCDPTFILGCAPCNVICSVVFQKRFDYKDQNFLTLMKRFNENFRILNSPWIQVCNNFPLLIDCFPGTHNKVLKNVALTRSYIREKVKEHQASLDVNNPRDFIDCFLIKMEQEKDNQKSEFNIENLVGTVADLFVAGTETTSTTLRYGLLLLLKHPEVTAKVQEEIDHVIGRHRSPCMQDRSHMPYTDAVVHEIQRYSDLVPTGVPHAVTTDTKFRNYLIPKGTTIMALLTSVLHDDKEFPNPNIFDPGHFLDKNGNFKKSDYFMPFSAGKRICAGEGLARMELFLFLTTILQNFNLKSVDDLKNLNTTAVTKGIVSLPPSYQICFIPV
Chain of CYP2C9 (P11712 whole entry): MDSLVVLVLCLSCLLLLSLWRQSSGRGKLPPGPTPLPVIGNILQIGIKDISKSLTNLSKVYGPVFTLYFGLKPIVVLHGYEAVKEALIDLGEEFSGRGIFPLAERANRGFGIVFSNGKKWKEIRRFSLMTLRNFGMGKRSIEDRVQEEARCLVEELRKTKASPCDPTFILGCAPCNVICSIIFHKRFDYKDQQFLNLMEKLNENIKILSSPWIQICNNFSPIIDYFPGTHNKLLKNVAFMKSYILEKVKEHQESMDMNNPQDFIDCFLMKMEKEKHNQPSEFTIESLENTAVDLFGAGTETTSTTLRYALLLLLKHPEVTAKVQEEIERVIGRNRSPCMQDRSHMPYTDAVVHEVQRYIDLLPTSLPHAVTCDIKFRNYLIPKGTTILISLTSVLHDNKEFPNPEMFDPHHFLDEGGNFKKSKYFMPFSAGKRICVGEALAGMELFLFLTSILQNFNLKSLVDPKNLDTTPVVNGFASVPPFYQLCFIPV
Chain of CYP3A5 (P20815 whole entry): as the sequence (P20815 whole entry) above
Chain of CYP3A4 (P08684 whole entry): as the sequence (P08684 whole entry) above
Chain of Cytochrome P450 1A2 (P05177 whole entry): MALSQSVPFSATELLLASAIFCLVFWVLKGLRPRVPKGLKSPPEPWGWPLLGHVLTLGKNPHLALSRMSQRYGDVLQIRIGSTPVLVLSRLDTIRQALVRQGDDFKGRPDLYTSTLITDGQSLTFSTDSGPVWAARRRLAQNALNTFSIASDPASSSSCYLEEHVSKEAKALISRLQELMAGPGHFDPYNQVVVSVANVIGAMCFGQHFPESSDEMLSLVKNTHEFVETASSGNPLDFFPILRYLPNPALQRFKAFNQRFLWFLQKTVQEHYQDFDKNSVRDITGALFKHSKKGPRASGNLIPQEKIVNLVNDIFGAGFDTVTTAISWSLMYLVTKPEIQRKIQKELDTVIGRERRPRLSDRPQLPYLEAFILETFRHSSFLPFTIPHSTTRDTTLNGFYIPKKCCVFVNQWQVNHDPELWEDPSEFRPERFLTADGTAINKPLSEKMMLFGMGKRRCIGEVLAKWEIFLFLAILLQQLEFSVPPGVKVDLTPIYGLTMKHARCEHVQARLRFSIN

Turning to `Cc1ccc(-c2c(-c3nn(C)c4ncnc(N5CC[C@H](N6CCCCC6)C5)c34)cnn2C)cc1`, at CYP3A5, the inhibition (commonly the change of the read-out against control, counted positive when it falls) at 30 min, 2 µM was 71%. Moreover, the inhibition at 30 min, 100 µM came to 5.4% on CYP2C9 and 13% at CYP2C8. For the same compound, the Drug metabolism result on Cytochrome P450 3A4 [1] and at Cytochrome P450 3A5 [6] was “metabolite_detected” throughout. For the same compound, the IC50 (commonly the concentration needed to halve the response being measured) was found to be 690 nM on Cytochrome P450 3A4 [2]; 160 nM against CYP3A [7]; 43000 nM at Cytochrome P450 1A2; 1400 nM against CYP3A [8]; 330 nM at CYP3A [10]; 71000 nM on Cytochrome P450 3A5 [11]. Besides, the IC50 on Cytochrome P450 3A4 [15] amounted to 30 nM. The inhibition constant (Ki) (usually a dissociation constant, usually derived from enzyme kinetics or from competition with a known ligand) is 2000 nM on Cytochrome P450 3A5 [3] and 170 nM at Cytochrome P450 3A4 [9]. Besides, the “inhibition (INH)” value in [4] is on record as “Not Active”; in series [5], “Active”. Besides, the inhibition at 30 min, 1 µM on CYP3A [12] was 47%. Further, the inhibition at 30 min, 5 µM on CYP3A [13] turned out to be 53%. Further, the fraction unbound (commonly the share of the substance not bound to proteins or other matrix) in series [14] was determined as 0.56. In addition, the inhibition at 10 min, 0.56 µM with CYP3A5*1/*1 was determined as 0.4%. The inhibition at 30 min, 0.05 µM on CYP3A4 amounted to 74%.
